This is a sample that favours compounds with a hit; in the whole collection about 1.1% have one here.
Furin inhibitor – human furin inhibition. P09958. inhibition, % at 20 µM or 30 µM. AID 463115. purified furin, fluorogenic substrate cleavage. 220,000 tested, 0.061% active; in the data active means inhibition above about 25%
Target sequence (P09958 108-714 limits assumed): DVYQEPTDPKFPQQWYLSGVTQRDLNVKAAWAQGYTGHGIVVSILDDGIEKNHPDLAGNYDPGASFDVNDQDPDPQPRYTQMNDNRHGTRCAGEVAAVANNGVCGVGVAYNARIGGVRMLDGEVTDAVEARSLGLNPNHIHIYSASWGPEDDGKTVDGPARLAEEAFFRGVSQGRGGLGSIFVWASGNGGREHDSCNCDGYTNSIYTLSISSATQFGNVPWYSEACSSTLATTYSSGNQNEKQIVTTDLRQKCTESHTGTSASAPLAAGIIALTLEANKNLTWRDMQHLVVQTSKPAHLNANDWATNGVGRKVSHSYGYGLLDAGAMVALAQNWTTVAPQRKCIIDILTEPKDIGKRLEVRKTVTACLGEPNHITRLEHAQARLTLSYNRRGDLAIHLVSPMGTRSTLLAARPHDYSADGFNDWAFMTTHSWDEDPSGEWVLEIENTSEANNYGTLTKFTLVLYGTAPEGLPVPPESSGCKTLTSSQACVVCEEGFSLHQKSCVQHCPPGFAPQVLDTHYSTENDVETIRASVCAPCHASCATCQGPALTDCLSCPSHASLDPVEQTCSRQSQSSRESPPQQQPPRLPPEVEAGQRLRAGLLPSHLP
FXIIa inh 1536 – blocks human coagulation factor XIIa protease activity. P00748. purified FXIIa, Boc-QGR-AMC fluorogenic substrate, 2 h. inhibition, % at 5 µM. 220,000 tested, 0.3% active. AID 800; in the data active means inhibition above about 40%
FXIa inh 1536 – blocks human coagulation factor XIa protease activity | purified FXIa, Boc-Glu-Ala-Arg-AMC fluorogenic substrate | inhibition, % at 5 µM | 220,000 tested, 0.14% active | AID 798;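 active means inhibition of at least 40%; inactive means inhibition below 40%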;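 further: fluorescence of freed AMC excited at 355 nm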
thrombin 1536 – thrombin (human) inhibition. P00734. alpha-thrombin, Boc-VPR-AMC fluorogenic substrate cleavage. inhibition, % at 5 µM. 220,000 tested, 0.26% active. AID 1046;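 active means inhibition at or above 40%; inactive means inhibition below 40%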
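signal = AMC fluorescence, 355/460 nm | material = human alpha-thrombin enzyme | control set = enzyme without compound as high, wells lacking enzyme as low | times = reaction at room temperature | read-out basis = percent inhibition scaled between no-compound controls and no-enzyme blanks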
KLK5 inh – blocks human kallikrein 5 protease activity; recombinant hK5, fluorogenic AMC substrate cleavage; inhibition, % at 5 µM; 210,000 tested, 0.59% active; Q9Y337;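 active means inhibition of 40% or more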
Large screens that a line does not name were inactive.

CC(=O)NC(CC(=O)NC1CCCCCC1)c1ccccc1 (stereo unspecified)	none
CCOC(=O)C1(Cc2cccc(F)c2)CCN(C(=O)Cn2cnnn2)CC1	FXIIa inh 1536 45
O=C(NC1CCCCCC1)c1ccc(=O)n(Cc2ccccc2)n1	none
CCN(CC)CCCN1C(=O)CSC1c1ccc([N+](=O)[O-])cc1 (stereo unspecified)	none
O=C(NCCc1ccccc1)c1cc(=O)c2ccccc2o1	FXIIa inh 1536 52, KLK5 inh 47
COc1ccc(C(=O)Nc2nc3c(s2)CCCC3)cc1S(=O)(=O)N1CCCc2ccccc21	none
O=C(c1ccc([N+](=O)[O-])cc1)n1nc(-c2ccccc2)nc1NCc1ccccc1	thrombin 1536 87
O=C(c1ccco1)n1nc(-c2ccccc2)nc1NCc1ccco1	none
O=C(c1cc(Cl)nc2ccccc12)N1CCc2ccccc2C1	FXIa inh 1536 42
Cc1cc(Cl)c(S(=O)(=O)NCc2ccncc2)cc1OCC(N)=O	KLK5 inh 54
CC(CC(=O)NC1CCCC1)c1ccccc1 (stereo unspecified)	KLK5 inh 60
CNS(=O)(=O)c1cc(C(=O)O)ccc1OC	FXIIa inh 1536 41
O=C(CN(Cc1ccco1)C(=O)CNS(=O)(=O)c1ccccc1)NCc1ccccc1	none
Cc1cccc(C)c1NC(=S)N(CCCN1CCOCC1)Cc1cccnc1	none
COc1ccc(CSc2nc(C)cc(C)c2S(C)(=O)=O)cc1	FXIa inh 1536 41
NC1=C(O)C(=O)C(c2ccccc2)O1 (stereo unspecified)	none
Cc1c(NC(=O)COC(=O)C2(c3ccc(F)cc3)CCCC2)c(=O)n(-c2ccccc2)n1C	none (no result: FXIIa inh 1536)
CC(=O)n1nc(-c2ccccc2)nc1NCc1ccc(F)cc1	thrombin 1536 98
COc1ccc(C(=O)O)cc1S(N)(=O)=O	none
Cc1ccc(Nc2nc(N)nc(CN3CCc4ccccc4C3)n2)cc1	none
CCCN(CCC)C(=O)Cn1ccc(=N)c2ccccc21	KLK5 inh 46
COc1ccc(C(=O)n2ccc(C)n2)cc1Br	KLK5 inh 70
CCOC(=O)CSc1nnc(-c2ccc(OC)cc2)n1CC	KLK5 inh 78
CC(=O)c1ccc(N2CCN(S(=O)(=O)c3cccc(S(=O)(=O)N4CCOCC4)c3)CC2)cc1	FXIIa inh 1536 47, KLK5 inh 90
Cc1cc(N/N=C/c2ccc(O)cc2)nc(NS(=O)(=O)c2ccccc2)n1	KLK5 inh 47
Cc1cc(F)ccc1S(=O)(=O)Nc1ccccc1C(=O)Nc1ncn[nH]1	none
Brc1ccccc1/C=N/Nc1ccc2ccccc2n1	none
Cc1cc(F)ccc1S(=O)(=O)Nc1ccccc1C(=O)NCc1ccccn1	KLK5 inh 50
Cc1ccc(/C=N/Nc2cc(C)nc(NCc3ccccc3)n2)cc1	none
COC(C/C=C/[C@H](O)COCc1ccccc1)OC	none
CSc1ncc(-c2ccc(Cl)cc2)[nH]1	none
COc1cccc2cc(C(=O)N3CCN(C45CC6CC(CC(C6)C4)C5)CC3)c(=O)oc12	KLK5 inh 65
NC(=O)c1ccc(NC(=O)COC(=O)/C=C/c2ccc3c(c2)OCO3)cc1	KLK5 inh 57
O=C(CSc1nnc(COc2ccccc2)n1Cc1ccco1)c1ccc(F)cc1	FXIIa inh 1536 62
Cc1ccc(OCC(=O)c2c[nH]c3ccccc23)c([N+](=O)[O-])n1	none
N=C(N)c1ccc(OCCCCCOc2ccc(C(=N)N)cc2)cc1	FXIIa inh 1536 46
CC1CCN(C(=O)c2cc(N3C(=O)C4C5CCC(C5)C4C3=O)ccc2Cl)CC1 (stereo unspecified)	none
COc1ccc(Oc2nc(C)cc(C)c2S(C)(=O)=O)cc1	none
CN1C(=O)/C(=C2\SC(=S)N(C(CCC(=O)O)C(=O)O)C2=O)c2ccccc21 (stereo unspecified)	thrombin 1536 104, KLK5 inh 64
COc1ccc(C2c3cc(OC)c(OC)cc3CCN2S(C)(=O)=O)cc1OC (stereo unspecified)	FXIIa inh 1536 46
Cc1ccc(OCc2nnc(SCC(=O)c3ccccc3)n2Cc2ccco2)cc1	none
COc1ccc(CN2CCN(Cc3ccon3)CC2CCO)c(C)c1C (stereo unspecified)	none
NC(=O)c1ccsc1NC(=O)CSc1nnc(C2CC2)n1Cc1ccccc1	thrombin 1536 59, KLK5 inh 48
Cc1nnc(SCCn2c(Br)nc3c2c(=O)[nH]c(=O)n3C)s1	FXIa inh 1536 44
COC(=O)C1=C(C)N(C)C(=O)NC1c1ccccc1 (stereo unspecified)	none
CCCCOc1ccc([N+](=O)[O-])cc1C(=O)O	none
COc1ccc(S(=O)(=O)NCCC(=O)NCc2ccc(F)cc2)cc1	Furin inhibitor 29
Cc1cc2c(c(=O)n1C)C(Cc1ccccc1)C(C#N)=C(N)O2 (stereo unspecified)	FXIIa inh 1536 45
CSc1n[nH]c(NCc2ccc(Cl)cc2)n1	none
COc1cc(C2Nc3cccc4cccc(c34)N2)cc(OC)c1O	none
N=C1C=CC=C2C1=NC1(CCCCC1)N2O	thrombin 1536 104, KLK5 inh 98
COC(=O)c1[nH]c2cc(OC)ccc2c1NC(=O)CCN1CCCCC1	Furin inhibitor 34, FXIa inh 1536 45
CCOC(=O)C1(O)CC(C)=NN1C(=O)c1cccc(Cl)c1 (stereo unspecified)	none
O=C1CC(Nc2ccccc2)C(=O)N1c1ccc(N2CCOCC2)cc1 (stereo unspecified)	KLK5 inh 45
CSc1n[nH]c(NCc2ccc(C)cc2)n1	Furin inhibitor 27
C=CCN1C(=O)C2C3CC(=O)C(c4ccccc43)C2C1=O (stereo unspecified)	none
Nc1ccc(SCC(=O)Nc2cccc([N+](=O)[O-])c2)cc1	none
COc1ccc(NC(=O)NC23CC4(C)CC(C)(CC(C)(C4)C2)C3)cc1	none
COC(=O)c1[nH]c2ccc(Cl)cc2c1NC(=O)CN1CCc2cc(OC)c(OC)cc2C1	none
Cc1cccc2cc(C(c3nnnn3CC3CCCO3)N3CCc4ccccc4C3)c(=O)[nH]c12 (stereo unspecified)	KLK5 inh 43
CCN(CC)CCCN1C(=O)CSC1c1ccc2c(c1)OCO2 (stereo unspecified)	KLK5 inh 52
CC(=O)N1N=C(c2cccs2)CC1c1cc2cc(C)ccc2nc1Cl (stereo unspecified)	none
O=C(CO/N=C/c1ccc2c(c1)OCO2)Nc1cccc(Br)c1	none
Cc1cc(C(=O)N/N=C/c2cccs2)no1	none
Cc1nnc(SCC(=O)Nc2ccc3c(c2)OCO3)n(N)c1=O	none
COCC1CCCCN1Cc1cn[nH]c1-c1ccc2cc(OC)ccc2c1 (stereo unspecified)	none
O=C(c1cccs1)n1nc(-c2ccccc2)nc1NCc1ccc(F)cc1	none
COC(=O)/C(=C/Nc1ccc(O)cc1)[N+](=O)[O-]	none
O=C1c2oc3ccccc3c(=O)c2C(c2cccc(F)c2)N1CCCO (stereo unspecified)	FXIIa inh 1536 51
CC(=O)Nc1ccc(C(=O)Nc2ccc3c(c2)OCO3)cc1	KLK5 inh 41
CC1CCC2(CC1)NC(=S)N(C(C)(C)C)N2 (stereo unspecified)	KLK5 inh 42
CCS(=O)(=O)c1ccc2oc(SCC(=O)N3CCCCC3)nc2c1	none
